Data set [1] can be described thus: Drug uptake in human PC3-ML cells expressing PSMA at 10 to 1000 nM after 4 hrs by flow cytometry. Type of data set: ADME, cell-based. Conditions: 1 µM; call rule not given here.
Data set [2] deals with Tumour. Nature of the data set: Drug uptake in tumor of NOD/Shi-scid/IL-2Rgamma null mouse xenografted with human PC3-ML cells expressing PSMA/HPN at 1 nmol, iv measured 24 hrs post dosing by near infrared optical imaging analysis. The format is ADME, organism-based, Neoplasm. Conditions: in vivo. The procedure, abridged:
(§1)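 Six-week-old male NSG mice received 1 million tumor cells subcutaneously in the upper flank. Two weeks later, 1 nmol of the Cy7-labelled ligand in 100 uL PBS was injected via tail vein. NIR fluorescence images were taken 24 hr post injection with a small-animal imaging system.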

Data set [3] can be described thus: Drug uptake in human PC3-ML cells expressing hepsin/PSMA at 100 to 1000 nM after 4 hrs by flow cytometry. As to conditions: 1 µM. The format is ADME, cell-based. In a few lines: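 Cells seeded at 5 × 10^5 per well and grown 48 h to full adhesion. Medium then replaced with compound in RPMI 1640 with 10% FBS for 4 h (methods state final concentration 10 µg/mL). Cells washed twice with cold PBS, fixed in 4% paraformaldehyde for 10 min, and uptake read by flow cytometry.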

Data set [4] deals with Tumour. Description: Drug uptake in tumor of NOD/Shi-scid/IL-2Rgamma null mouse xenografted with human PC3-ML cells expressing PSMA at 1 nmol, iv measured 24 hrs post dosing by near infrared optical imaging analysis. Type of data set: ADME, organism-based, Neoplasm. As to conditions: in vivo. In a few lines: as §1
The next data set deals with Serine protease hepsin (Homo sapiens, UniProt P05981). Description: Inhibition of recombinant human hepsin using Boc-QAR-AMC as substrate preincubated for 30 mins followed by substrate addition by fluorescence assay.
Sequence of Serine protease hepsin (P05981 1-162 limits assumed): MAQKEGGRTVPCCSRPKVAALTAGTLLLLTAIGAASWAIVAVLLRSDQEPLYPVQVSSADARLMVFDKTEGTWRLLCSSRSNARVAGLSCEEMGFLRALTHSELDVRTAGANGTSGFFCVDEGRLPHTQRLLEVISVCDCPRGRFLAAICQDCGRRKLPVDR
Sequence of Serine protease hepsin (P05981 163-417 limits assumed): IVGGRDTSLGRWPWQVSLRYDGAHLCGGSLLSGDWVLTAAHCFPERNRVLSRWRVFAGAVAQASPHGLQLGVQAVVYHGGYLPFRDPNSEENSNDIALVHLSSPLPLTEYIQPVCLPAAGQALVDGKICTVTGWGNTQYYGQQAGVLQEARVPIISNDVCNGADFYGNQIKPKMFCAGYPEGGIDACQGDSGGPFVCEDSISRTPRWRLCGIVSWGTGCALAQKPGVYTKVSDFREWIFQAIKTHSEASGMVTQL
Data set [5] deals with Glutamate carboxypeptidase 2 (Homo sapiens, UniProt Q04609). Description: Inhibition of PSMA (unknown origin) assessed as reduction in glutamate formation using NAAG as substrate preincubated for 30 mins followed by substrate addition by Amplex red assay.
Sequence of Glutamate carboxypeptidase 2 (Q04609 whole entry): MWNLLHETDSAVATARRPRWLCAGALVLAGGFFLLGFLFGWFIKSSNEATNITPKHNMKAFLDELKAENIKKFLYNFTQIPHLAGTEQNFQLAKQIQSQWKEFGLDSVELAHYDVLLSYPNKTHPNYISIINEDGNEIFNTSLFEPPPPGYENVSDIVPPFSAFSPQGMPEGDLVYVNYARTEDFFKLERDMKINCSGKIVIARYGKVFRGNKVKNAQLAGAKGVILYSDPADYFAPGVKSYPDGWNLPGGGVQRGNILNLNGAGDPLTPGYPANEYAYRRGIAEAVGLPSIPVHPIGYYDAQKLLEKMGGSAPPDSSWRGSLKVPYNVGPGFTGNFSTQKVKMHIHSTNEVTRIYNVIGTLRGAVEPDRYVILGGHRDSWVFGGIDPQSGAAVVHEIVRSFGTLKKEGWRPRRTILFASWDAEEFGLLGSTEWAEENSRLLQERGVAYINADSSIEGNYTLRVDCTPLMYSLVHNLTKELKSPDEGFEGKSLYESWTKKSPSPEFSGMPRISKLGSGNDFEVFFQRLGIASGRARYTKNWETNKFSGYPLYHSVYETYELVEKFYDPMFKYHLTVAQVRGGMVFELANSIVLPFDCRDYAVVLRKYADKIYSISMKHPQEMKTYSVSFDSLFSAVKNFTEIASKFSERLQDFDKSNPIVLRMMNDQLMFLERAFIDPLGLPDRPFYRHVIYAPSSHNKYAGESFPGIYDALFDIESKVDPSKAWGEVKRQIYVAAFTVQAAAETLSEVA

Results on eleven compounds are retold here after ChEMBL document CHEMBL3826925, “Design, synthesis and biological evaluation of PSMA/hepsin-targeted heterobivalent ligands” (Eur J Med Chem, 2016).

The structures appear in SMILES notation.

Take `CN1/C(=C/C=C2C=C(/C=C/C3=[N+](CCCCCC(=O)NCCCC[C@H](NC(=O)CCCCCCC(=O)NCCCCC(NC(=O)N[C@@H](CCC(=O)O)C(=O)O)C(=O)O)C(=O)NCc4ccc(-c5ccc(O)c(-c6cc7cc(C(=N)N)ccc7[nH]6)c5)cc4)c4ccc(S(=O)(=O)O)cc4C3(C)C)CCC/2)C(C)(C)c2cc(S(=O)(=O)O)ccc21` (stereo partly specified): the Drug uptake result is “Active” in data set [1], “Active” with Tumour [2], “Active” in data set [3] and “Not Active” with Tumour [4]. For the compound `CC(C)(C)OC(=O)NCc1ccc(-c2ccc(O)c(-c3cc4cc(C(=N)N)ccc4[nH]3)c2)cc1`, the IC50 on Serine protease hepsin came to 11 µM. With `COc1ccc(-c2ccc(O)c(-c3cc4cc(C(=N)N)ccc4[nH]3)c2)cc1`, the half-inhibitory concentration (IC50) on Serine protease hepsin amounted to 7.3 µM.

Turning to `N=C(N)c1ccc2[nH]c(-c3cc(-c4ccc(F)cc4)ccc3O)cc2c1`, at Serine protease hepsin, the IC50 turned out to be 5.9 µM.

As to `N=C(N)c1ccc2[nH]c(-c3cc(-c4ccc(Cl)cc4)ccc3O)cc2c1`, the IC50 on Serine protease hepsin is 23 µM. Still for that read-out and setting: the figure for `N=C(N)c1ccc2[nH]c(-c3cc(-c4cccs4)ccc3O)cc2c1` is 70 µM; for `N=C(N)c1ccc2[nH]c(-c3cc(-c4ccccc4)ccc3O)cc2c1` it is 8.9 µM. As to `CC(=O)NC(=N)c1ccc2[nH]c(-c3cc(-c4ccc(CNC(=O)[C@H](CCCCNC(=O)CCCCC[N+]5=C(/C=C/C6=CC(=C/C=C7/N(C)c8ccc(S(=O)(=O)O)cc8C7(C)C)/CCC6)C(C)(C)c6cc(S(=O)(=O)O)ccc65)NC(=O)CCCCCCC(=O)NCCCCC(NC(=O)N[C@@H](CCC(=O)O)C(=O)O)C(=O)O)cc4)ccc3O)cc2c1` (stereo partly specified), the Drug uptake result in data set [1] and in data set [3] was “Active” in each case. The IC50 in data set [5] was found to be 25 nM.

With `N=C(N)c1ccc2[nH]c(-c3ccccc3O)cc2c1`, the IC50 at Serine protease hepsin is 44 µM. Regarding `N=C(N)c1ccc2[nH]c(-c3cc(-c4ccc(CN)cc4)ccc3O)cc2c1`, the 50% inhibitory concentration (IC50) at Serine protease hepsin came out at 9.3 µM. Consider `N=C(N)c1ccc2[nH]c(-c3cc(-c4ccc(C(F)(F)F)cc4)ccc3O)cc2c1`, for which the IC50 at Serine protease hepsin was 14 µM.
